Assay outcomes as filed in PubChem BioAssay.
ABCG2 block: human ABCG2 inhibition, ABCB1 as counter-screen; hit rate 0.1% among 190,000; IgMXP3 cells, JC-1 efflux, flow cytometry; inhibition, % at 6.6 µM;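 active means inhibition above 80%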;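 further: 0% = DMSO and 100% = nicardipine control wells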
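Incubation: cells with compound and JC-1, 10 min at 25 °C, rotating, no wash / Test system: IgMXP3 (ABCG2) plus far-red-tagged CCRF-Adr (ABCB1) cells / Compound dosing: one concentration, 6.6 µM final / Also added: JC-1 fluorescent substrate / Evaluation: efflux inhibition in percent versus controls / Detection: flow cytometry, 530 nm JC-1 signal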
MEKK2 WT-MEK5: raises or lowers MEK5 binding to wildtype human MEKK2 PB1 domain; Q9Y2U5; AID 1531; hit rate 1.1% among 290,000; binding response (% of control), % at 10 µM; bead flow cytometry, Alexa488-MEK5 binding to MEKK2 WT; actives lie on both sides; in the data active means binding response below about 67% or above about 130%
Efflux pump inh: inhibitors of Candida antifungal efflux pumps expressed in yeast; S. cerevisiae Candida pump triplex, Nile Red efflux; hit rate 0.44% among 330,000; AID 485275; inhibition, % at 10 µM;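 active means plate passing quality check with inhibition over a set limit, or well fluorescence over plate mean plus 4 SD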;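 further: Nile Red retained in pooled yeast measured as flow cytometry median fluorescence; 0% = buffer negative control and 100% = Enniatin B positive control; higher means more Nile Red kept so more efflux inhibition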
ABCB1 inh: blocks JC-1 efflux by human ABCB1 transporter. CCRF-Adr cells, flow cytometry. inhibition, % at 6.6 µM. hit rate 0.067% among 190,000. AID 1326; in the data active means inhibition above about 40%;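 further: 0% = vehicle and 100% = reference inhibitor; higher value means more JC-1 retained so stronger ABCB1 efflux block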
MEKK2mut PB1 HTS: signal of MEK5 binding to mutant human MEKK2 PB1 domain | bead flow cytometry, Alexa488-MEK5 binding to MEKK2 mutant | percent response, % at 10 µM | hit rate 0.35% among 290,000 | AID 1530; in the data active means percent response above about 24%, passing the limit was not always enough
MEKK3 PB1 HTS: MEKK3-MEK5 PB1 interaction, increase or decrease | Q99759 | bead-based flow cytometry, Alexa488-MEK5 binding to MEKK3; actives lie on both sides; 0 = blocked by unlabeled MEK5, 100 = vehicle | binding response (% of control), % at 10 µM | hit rate 1.4% among 290,000 | AID 1529;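 active means binding response more than 3 SD above or below the average of its plate-row segment, actives on both sides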;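 further: Alexa488 bead fluorescence after subtracting the streptavidin-only scavenger bead signal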
Target sequence (Q99759 whole entry, looked up): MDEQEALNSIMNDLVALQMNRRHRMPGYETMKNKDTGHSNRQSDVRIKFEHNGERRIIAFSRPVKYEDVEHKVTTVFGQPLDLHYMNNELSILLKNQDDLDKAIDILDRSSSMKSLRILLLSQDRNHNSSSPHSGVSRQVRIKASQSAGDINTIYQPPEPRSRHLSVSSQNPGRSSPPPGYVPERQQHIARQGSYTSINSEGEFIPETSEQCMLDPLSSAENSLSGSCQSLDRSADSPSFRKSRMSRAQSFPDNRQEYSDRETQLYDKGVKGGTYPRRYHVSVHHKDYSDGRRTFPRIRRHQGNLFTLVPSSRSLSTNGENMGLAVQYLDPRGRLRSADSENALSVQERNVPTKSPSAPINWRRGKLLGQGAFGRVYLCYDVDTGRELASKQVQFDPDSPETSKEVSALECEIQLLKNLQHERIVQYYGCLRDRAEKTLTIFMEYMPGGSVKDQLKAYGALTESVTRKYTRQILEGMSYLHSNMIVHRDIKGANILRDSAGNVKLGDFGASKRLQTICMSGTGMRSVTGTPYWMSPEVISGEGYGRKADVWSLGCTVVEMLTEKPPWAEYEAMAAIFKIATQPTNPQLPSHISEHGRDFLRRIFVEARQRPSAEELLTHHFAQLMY
MEKK2wt confirm: raises or lowers MEK5 binding to wildtype human MEKK2, retest; binding response (% of control), % at 10 µM; bead flow cytometry, Alexa488-MEK5 binding to MEKK2 WT; actives lie on both sides; shares compounds with MEKK3 PB1 HTS; hit rate 2.4% among 5,900; in the data active means binding response below about 16% or above about 210%; inactive means in between
MEKK2mut confirm: signal of MEK5 binding to mutant human MEKK2, retest | shares compounds with MEKK3 PB1 HTS | bead flow cytometry, Alexa488-MEK5 binding to MEKK2 mutant | percent response, % at 10 µM | hit rate 2% among 5,900; in the data active means percent response mostly above about 71%, no sharp cut-off; inactive means mostly below about 38%;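 further: higher means compound restores mutant binding toward wildtype level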
MEKK3 confirm: MEKK3-MEK5 PB1 inhibition, single concentration confirmation; shares compounds with MEKK3 PB1 HTS; bead flow cytometry, Alexa488-MEK5 binding to MEKK3; stronger effect = lower value; binding response (% of control), % at 10 µM; hit rate 1.8% among 5,900;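 active means binding response below 72% of control, or above a set upper limit, though filed actives all read lower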;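 further: 100% = DMSO only wells and 0% = binding blocked by excess unlabeled MEK5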
An asterisk follows results filed as active; / = no result shown; ! = a repeat was not active; [ ] = remark or other dose. Sampled rows, rich in hits. Any-hit rate of the full collection: about 2.5%.

SMILES	ABCG2 block	MEKK2 WT-MEK5	Efflux pump inh	ABCB1 inh	MEKK2mut PB1 HTS	MEKK3 PB1 HTS	MEKK2wt confirm	MEKK2mut confirm	MEKK3 confirm
CSc1ccc(C(=O)C2CCCN(Cc3cc4ccccc4[nH]3)C2)cc1 (configuration not stated)	3.9	217.0*	-0.2	2.8	48.0	104.0	181.0	37.0	111.0
COc1ccc(/C=N\N=C(N)N)cc1	-0.6	95.0	0.0	-0.1	-2.0	102.0	/	/	/
CN(C)CCN(CC1CCCN(Cc2ccccc2F)C1)C(=O)Cc1ccccc1F (configuration not stated)	/	121.0	-0.1	/	30.0*	111.0	115.0	5.0	102.0
CN1CCN(c2ccc(Cl)cc2N)CC1	-0.2	101.0	0.0	0.2	-4.0	97.0	/	/	/
COC(=O)CC(NC(=S)N1CC2C[C@@H](C1)Cn1c2cccc1=O)C(=O)OC (some centres not stated)	/	107.0	-0.2	/	6.0	104.0	/	/	/
Cc1ccc(Cl)cc1N1CCN(CCN)CC1	0.4	139.0*	-0.1	0.1	40.0*	108.0	128.0	12.0	100.0
C[C@]12CCC(=O)C=C1C=CC1C2CC[C@]2(C)C(=O)CCC12 (some centres not stated)	/	/	0.0	/	/	/	/	/	/
Fc1cccc(C2NCCc3[nH]cnc32)c1 (configuration not stated)	0.6	106.0	0.1	0.2	-1.0	116.0	/	/	/
CCOC(=O)c1c(/N=C/c2c(O)n(-c3ccccc3F)c(=S)[nH]c2=O)sc2c1CCCC2	0.6	64.0*[inhibitor]	0.0	1.3	-34.0	91.0	51.0	-23.0	92.0
COc1ccc(CCNCc2sccc2C)cc1OC	-2.4	83.0	0.3	1.0	-16.0	78.0	/	/	/
CN1CC=C(/C=C/c2ccc(-c3ccccc3)cc2)CC1	/	167.0*	0.5	/	10.0	110.0	163.0	30.0	104.0
CC[C@@H]1C(=O)OC[C@@H]1Cc1cncn1C	2.6	55.0*![inhibitor]	0.0	0.8	4.0	88.0	99.0	-5.0	99.0
CC1(C)N2CC3([N+](=O)[O-])CN1CC([N+](=O)[O-])(C2)C3	/	116.0	0.1	/	23.0	122.0	/	/	/
CN1C[C@H](CNC(=O)OCc2ccccc2)C[C@@H]2c3cccc4c3c(cn4C)C[C@H]21	0.0	158.0*	0.1	0.4	14.0	116.0	140.0	10.0	99.0
C=C1C(=O)O[C@@H]2C[C@@H](C)[C@@H]3C4OC4C(=O)[C@@]3(C)[C@@H](O)[C@H]12 (some centres not stated)	/	70.0	-0.1	/	4.0	69.0*[inhibitor]	97.0	-5.0	101.0
Cc1ccccc1NC(=O)NCCN1CC1	/	144.0*	-0.1	/	23.0	95.0	159.0	22.0	100.0
COc1cccc(C2CC3C(=O)C=CC2N3Cc2ccccc2)c1 (configuration not stated)	9.2	105.0	0.3	0.6	1.0	157.0*	98.0	-9.0	99.0
O=C1N(c2ccccc2)C(c2cccnc2)N2CCCN12 (configuration not stated)	0.1	77.0	0.0	0.1	-24.0	76.0	/	/	/
O=C(CCC(=O)N1CCC2(CC1)OCCO2)Nc1nnc(C2CCCCC2)s1	/	92.0	0.1	/	-16.0	89.0	/	/	/
C=CCN1C(=O)NC(=O)/C(=C/c2ccc(OC)c(CSc3ccccn3)c2)C1=O	-1.8	80.0	0.0	-0.7	-20.0	80.0*[inhibitor]	99.0	-2.0	99.0
CCOC(=O)C1(c2ccccc2)CCN(CCC(=O)Nc2ccc(C(=O)OC)cc2)CC1	/	/	0.1	/	/	/	/	/	/
CCOC(=O)c1c(/N=C/c2c(O)n(-c3ccc(F)cc3)c(=S)[nH]c2=O)sc2c1CCCC2	4.0	/	-0.1	0.9	/	/	/	/	/
CN(C)C1C(=O)C(C(N)=O)=C(O)C2(O)C(=O)C3=C(O)c4c(O)cccc4C(C)(O)C3C(O)C12 (configuration not stated)	/	109.0	-0.2	/	6.0	102.0	/	/	/
COC(=O)C1=C(c2ccc(-c3ccccc3)c(F)c2)C[C@@H]2CC[C@H]1N2C(=O)N1CCc2cc(OC)c(OC)cc2C1	/	/	1.3	/	/	/	/	/	/
COc1ccc(/C=C/C2=CCN(C)CC2)cc1	-0.1	104.0	0.0	0.0	-3.0	94.0	/	/	/
SMILES	ABCG2 block	MEKK2 WT-MEK5	Efflux pump inh	ABCB1 inh	MEKK2mut PB1 HTS	MEKK3 PB1 HTS	MEKK2wt confirm	MEKK2mut confirm	MEKK3 confirm
Clc1ccc(C2NCCc3[nH]cnc32)cc1 (configuration not stated)	-0.2	137.0*	-0.3	-0.1	51.0*	109.0	127.0	12.0	104.0
CSc1ccc(CNC(C)C(O)c2ccccc2)cc1 (configuration not stated)	-1.5	113.0	-0.1	1.1	8.0	93.0	/	/	/
N=Cc1c(O)n(-c2ccccc2)c(=O)n(-c2ccccc2)c1=O	/	90.0	0.2	/	-12.0	87.0	/	/	/
COc1ccc(C(CC(=O)N2CCC3(CC2)OCCO3)NS(=O)(=O)c2ccc(C)cc2)cc1 (configuration not stated)	-0.3	88.0	0.0	0.0	-11.0	78.0*[inhibitor]	102.0	7.0	105.0
NC(N)=N/N=C/c1ccc(N(c2ccccc2)c2ccccc2)cc1	/	235.0*	0.0	/	73.0*	114.0	205.0	63.0	111.0
CCCN(CC1CC1)CC(O)c1ccccc1 (configuration not stated)	/	102.0	0.2	/	2.0	103.0	/	/	/
CN1C[C@H](CO)C[C@@H]2c3cccc4[nH]cc(c34)C[C@H]21	/	104.0	0.2	/	9.0	101.0	/	/	/
CC/C(=N\N1CCN(C)CC1)c1c(O)[nH]c(=O)[nH]c1=O	0.8	105.0	0.0	0.4	0.0	140.0*	104.0	4.0	100.0
CCCCn1c(C)c(C(=O)O)c2cc(OC)ccc21	3.6	85.0	-0.1	1.5	-7.0	81.0*[inhibitor]	107.0	8.0	103.0
CSc1ccc(C(=O)C2CCCN(Cc3cccnc3)C2)cc1 (configuration not stated)	1.7	98.0	0.1	1.6	1.0	102.0	/	/	/
O=C1N(c2cccc(Cl)c2)C(c2cccnc2)N2CCCN12 (configuration not stated)	0.3	77.0	-0.1	-0.1	-11.0	74.0*[inhibitor]	101.0	-1.0	103.0
C1=CC(Cc2cncs2)c2ccccc21 (configuration not stated)	/	/	-0.4	/	/	/	/	/	/
CCOC(=O)C1(c2ccccc2)CCN(CCC(C#N)(c2ccccc2)c2ccccc2)CC1	/	136.0*	0.0	/	6.0	101.0	132.0	27.0	103.0
